Hits are enriched below; roughly 3% of the tested compounds scored in any of these assays.
SENP6 block: SENP6 protease inhibition | actives 1.8% (n = 330,000) | AID 2599 | Q9GZR1 | inhibition, % at 10 µM | Recombinant SENP6 catalytic domain, aminoluciferin luminescence;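 active = inhibition above about 50% at the single tested dose, limit read from the data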;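 note: plate controls were DMSO wells with enzyme for no effect and DMSO wells lacking enzyme for full effect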
Apaf-1 inh: human Apaf-1 inhibition; reconstituted apoptosome caspase-3 activity, DEVD-Rh110 fluorescence; inhibition, % at 20 µM; actives 0.71% (n = 330,000); O14727; active = inhibition of at least 40% at 20 µM;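 note: plate controls were DMSO wells for no effect and DEVD-CHO caspase inhibitor wells for full effect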
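Material: reconstituted apoptosome with Apaf-1, cytochrome c, caspase-9, procaspase-3, dATP. Technique: Rh110 fluorescence intensity. Buffer or medium: pH 7.5 Hepes buffer with CHAPS, BSA, DTT. Times: 30 min plus 50 min, RT.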
SENP8 block-1: inhibitors of human SENP8 protease; recombinant SENP8, Nedd8 substrate fluorescence; inhibition, % at 20 µM; actives 0.64% (n = 360,000); AID 602440; in the data active = inhibition mostly above about 40%, no sharp cut-off; inactive = mostly below about 27%
Target sequence (Q96LD8 whole entry, looked up): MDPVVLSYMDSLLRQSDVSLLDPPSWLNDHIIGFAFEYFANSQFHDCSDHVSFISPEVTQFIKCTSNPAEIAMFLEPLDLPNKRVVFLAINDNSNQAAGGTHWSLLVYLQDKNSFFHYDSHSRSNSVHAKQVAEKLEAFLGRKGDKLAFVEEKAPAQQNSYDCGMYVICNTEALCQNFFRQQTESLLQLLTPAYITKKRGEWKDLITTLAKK
UBC13 polyUb: human UBC13 polyubiquitination inhibition; UBC13 polyubiquitin chain formation, TR-FRET; actives 0.47% (n = 330,000); inhibition, % at 20 µM; in the data active = inhibition above about 45%, passing the limit was not always enough
Target sequence (P61088 whole entry, looked up): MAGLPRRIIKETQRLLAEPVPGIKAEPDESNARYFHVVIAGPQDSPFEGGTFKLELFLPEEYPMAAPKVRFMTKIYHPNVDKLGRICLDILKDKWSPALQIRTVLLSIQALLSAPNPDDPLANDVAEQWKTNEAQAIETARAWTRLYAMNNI
SENP8 block-2: blocks the human protease SENP8 | Q96LD8 | purified SENP8, Z-RLRGG-aminoluciferin cleavage, luminescence | inhibition, % at 10 µM | actives 1.2% (n = 330,000) | AID 2540; in the data active = inhibition above about 50%
SENP7 block: blocks the human protease SENP7; Q9BQF6; recombinant SENP7, Z-RLRGG-aminoluciferin luminescence, 40 min; inhibition, % at 5 µM; actives 1.5% (n = 330,000);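 active = inhibition above about 50% at the single test dose, limit read from the data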;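 note: plate controls were DMSO with enzyme for no effect and no enzyme buffer wells for full effect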
SENP8 confirm: human SENP8 inhibition, confirmed; inhibition, % at 12.5 µM; Recombinant SENP8, Z-RLRGG-aminoluciferin luminescence, 60 min; AID 488912; shares compounds with SENP7 block; actives 40% (n = 6,200);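 active = mean inhibition across replicates above about 50%, limit read from the data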
SENP6 conf: human SENP6 inhibition, confirmed | shares compounds with SENP7 block | recombinant SENP6, Z-RLRGG-aminoluciferin luminescence | inhibition, % at 12.5 µM | actives 58% (n = 6,200) | AID 488915
SENP7 conf: confirmation of human SENP7 protease inhibitors. shares compounds with SENP7 block. recombinant SENP7, Z-RLRGG-aminoluciferin luminescence, 40 min. inhibition, % at 12.5 µM. actives 69% (n = 6,200). AID 488917
Casp3 SENP sel: inhibits human caspase-3 in SENP selectivity test; actives 60% (n = 6,200); shares compounds with SENP7 block; inhibition, % at 12.5 µM; purified caspase-3, Z-DEVD-aminoluciferin luminescence, 60 min;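 active = mean inhibition above about 50%, limit read from the data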;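 note: plate controls were enzyme with DMSO for no effect and wells without caspase-3 for full effect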
Target sequence (P42574 28-227 limits assumed): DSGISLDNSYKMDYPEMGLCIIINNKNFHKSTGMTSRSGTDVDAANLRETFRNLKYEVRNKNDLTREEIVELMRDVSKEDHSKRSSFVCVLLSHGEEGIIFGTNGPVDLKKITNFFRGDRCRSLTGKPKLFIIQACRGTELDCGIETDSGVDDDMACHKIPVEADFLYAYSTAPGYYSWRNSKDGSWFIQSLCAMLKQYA
SENP luc ctr: counter-screen for SENP inhibitors: luminescence interference; shares compounds with SENP7 block; Pre-incubated SENP8/Z-RLRGG-aminoluciferin, luciferase luminescence interference; inhibition, % at 12.5 µM; actives 39% (n = 6,200);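 active = mean inhibition above about 50% when retested at one dose, limit read from the data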;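 note: plate controls were DMSO wells with completed reaction for no effect and substrate without enzyme for full effect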
* = called active by the depositor; i = inactive; ? = inconclusive; · = no result shown.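 Rule for the calls, unless noted: active = mean inhibition above about 50% in the one-dose retest (limit read from the data); inactive = the rest.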

SMILES	SENP6 block	Apaf-1 inh	SENP8 block-1	UBC13 polyUb	SENP8 block-2	SENP7 block	SENP8 confirm	SENP6 conf	SENP7 conf	Casp3 SENP sel	SENP luc ctr
CC(=O)NC(c1ccc(C)cc1)c1cc(Cl)c2cccnc2c1O (centres undefined)	-2	-3	16	-8	-5	-4	·	·	·	·	·
CC1(C)NC(=O)N(CC(=O)OCC(=O)Nc2cccc(S(N)(=O)=O)c2)C1=O	2	-2	9	2	1	7	·	·	·	·	·
O=C(Nc1nc2c(F)cccc2s1)c1ccco1	81*	-4	-43	3	74*	76*	80*	77*	94*	84*	25
c1ccc(-c2nn[nH]n2)cc1	-13	-5	5	2	5	2	·	·	·	·	·
O=C(O)c1cccc(NC(=O)c2cccc(S(=O)(=O)N3CCCCC3)c2)c1	77*	-20	9	5	64*	78*	79*	77*	94*	42	66*
Cc1ccsc1C1NC(=O)c2c(sc3c2CCCC3)N1 (centres undefined)	74*	2	-241	-1	48	54*	32	68*	82*	53*	22
CCN(CC(=O)NCc1ccc(F)cc1)C(=O)c1cc2ccccc2o1	-5	8	5	4	7	-5	·	·	·	·	·
Cc1ccc(C2=C(O)c3ccccc3C(=O)C2=O)cc1	11	6	10	-37	-7	-2	·	·	·	·	·
N=c1oc2ccccc2cc1C(=O)Nc1ccc(F)cc1	·	·	20	·	·	·	·	·	·	·	·
COC/C=C/C1=CC2=CC(=O)C(C)(OC(=O)c3cnc4ccccc4n3)C(=O)C2=CN1c1ccc(OC)cc1 (centres undefined)	7	12	-9	-84	-4	6	·	·	·	·	·
N#Cc1c(NC(=O)c2ccccc2)sc2c1CCCCC2	74*	4	-39	13	51*	56*	10	20	24	20	26
N#Cc1c(-c2cccs2)nc(SCc2ccc(Cl)cc2)[nH]c1=O	3	7	-100	?	8	-4	·	·	·	·	·
O=C(Nc1ccsc1C(=O)O)c1cccc(C(F)(F)F)c1	75*	5	7	-4	69*	43	82*	82*	92*	80*	83*
NC(=O)c1cc(Cl)ccc1OCC(=O)Nc1ccc2c(c1)OCO2	3	-9	-25	-4	-4	5	·	·	·	·	·
O=C(O)c1ccc(-c2nc(-c3ccccc3Cl)cs2)cc1	98*	7	-30	-4	95*	94*	98*	99*	102*	97*	93*
O=C(c1ccc(Cl)cc1)c1coc2ccc(O)cc12	86*	10	13	3	78*	77*	7	88*	99*	73*	2
O=[N+]([O-])c1cccnc1Nc1ccc(Cl)cc1	·	·	33	·	·	·	·	·	·	·	·
O=C1/C(=C/c2ccccc2)CCCc2ccccc21	70*	14	16	-4	76*	66*	89*	93*	97*	76*	83*
CCc1ccc2oc(C(=O)Nc3cccnc3)c(C)c2c1	64*	12	22	5	49	69*	19	67*	92*	55*	10
N/C(=N\OC(=O)c1ccc2ccccc2c1)c1ccccn1	94*	13	-20	-10	96*	101*	95*	97*	102*	98*	27
O=[N+]([O-])c1ccc2c(OCc3nnc(-c4ccccc4Br)o3)ncnc2c1	9	8	-149	0	-4	7	·	·	·	·	·
Cc1ccc2nc(NC(=O)CCCC(=O)O)sc2c1	55*	-3	4	2	54*	58*	3	16	27	18	7
O=C(/C=C/Nc1ccc(F)c(F)c1)c1cccs1	90*	13	-212	-14	86*	83*	68*	89*	99*	83*	38
COc1cc(OC)cc(C(=O)Nc2ccc(Nc3ccccc3)cc2)c1	80*	0	3	6	60*	58*	65*	61*	85*	32	21
CCc1sc(C(=O)Nc2cccnc2)cc1Br	84*	2	14	12	60*	79*	0	67*	91*	64*	72*
SMILES	SENP6 block	Apaf-1 inh	SENP8 block-1	UBC13 polyUb	SENP8 block-2	SENP7 block	SENP8 confirm	SENP6 conf	SENP7 conf	Casp3 SENP sel	SENP luc ctr
C/C=C(\C)C(=O)O[C@@H]([C@H](O)c1cc2ccc(=O)oc2cc1OC)C(C)(C)O	3	0	i	10	8	-3	·	·	·	·	·
O=C1NC[C@@H](CCCCN2C[C@H](Cc3ccc(O)cc3)N(CCc3ccccc3)C(=O)C2=O)N(Cc2ccccc2)C1=O	·	·	12	·	·	·	·	·	·	·	·
COC(=O)c1ccc(OC(=O)/C=C/c2ccco2)cc1	83*	3	15	-5	78*	77*	84*	86*	73*	74*	45
O=C(Nc1ccccc1)c1ccc2ccccc2n1	73*	11	5	0	65*	73*	37	70*	89*	65*	24
CCCCSc1nc2c(cnn2-c2ccccc2)c(=O)n1N	82*	-11	16	5	44	68*	69*	67*	88*	63*	48
O=C(N/N=C1\C2CN3CCN(C2)CC1(c1ccccc1)C3)Nc1ccccc1	12	6	3	12	-6	3	·	·	·	·	·
O=C(CCc1ccccc1)Nc1ccc(NC(=O)c2ccco2)cc1	10	-193	5	-7	10	1	·	·	·	·	·
COc1ccc(-c2csc(Nc3ncccc3C)n2)cc1OC	49	18	-38	-1	14	14	·	·	·	·	·
O=C(CSc1nnc(C2CC2)n1CC1CCCO1)Nc1ccc(Cl)cc1 (centres undefined)	-7	3	4	4	11	-6	·	·	·	·	·
O=C(CNc1cc(S(=O)(=O)N2CCOCC2)ccc1NCC1CCCO1)Nc1ccc(F)c(F)c1 (centres undefined)	2	15	-5	-14	8	1	·	·	·	·	·
O=C(Nc1ccc(F)cc1F)N1CCC(c2nc3ccccc3o2)CC1	-34	0	15	7	1	-4	·	·	·	·	·
CCOc1ccc(Nc2nc(-c3cccnc3)cs2)cc1	20	-10	-1	-2	18	70*	-9	11	11	6	-3
CSCc1ccc(C(=O)Nc2ccc(C(N)=O)cc2)cc1	82*	-3	3	-2	74*	86*	-11	-3	14	55*	4

Screens from PubChem BioAssay.
